Assay results: paper PMC4862007 (Cell metabolism, 2015)

Target: T1, ABHD5 / PLIN1 (luciferase complementation) (Mus musculus, UniProt Q9DBL9)
T1 sequence (Q9DBL9 1-351): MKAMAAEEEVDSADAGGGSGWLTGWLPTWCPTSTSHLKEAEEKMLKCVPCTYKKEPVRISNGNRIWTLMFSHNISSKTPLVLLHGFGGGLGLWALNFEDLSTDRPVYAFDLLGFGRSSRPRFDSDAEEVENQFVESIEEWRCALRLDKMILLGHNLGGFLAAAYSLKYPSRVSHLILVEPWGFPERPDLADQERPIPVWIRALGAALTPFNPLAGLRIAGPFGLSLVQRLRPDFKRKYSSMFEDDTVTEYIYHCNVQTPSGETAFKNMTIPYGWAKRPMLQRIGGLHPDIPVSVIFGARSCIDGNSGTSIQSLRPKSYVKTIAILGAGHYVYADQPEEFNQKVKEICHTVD
T1 sequence (Q8CGN5 1-517 partner): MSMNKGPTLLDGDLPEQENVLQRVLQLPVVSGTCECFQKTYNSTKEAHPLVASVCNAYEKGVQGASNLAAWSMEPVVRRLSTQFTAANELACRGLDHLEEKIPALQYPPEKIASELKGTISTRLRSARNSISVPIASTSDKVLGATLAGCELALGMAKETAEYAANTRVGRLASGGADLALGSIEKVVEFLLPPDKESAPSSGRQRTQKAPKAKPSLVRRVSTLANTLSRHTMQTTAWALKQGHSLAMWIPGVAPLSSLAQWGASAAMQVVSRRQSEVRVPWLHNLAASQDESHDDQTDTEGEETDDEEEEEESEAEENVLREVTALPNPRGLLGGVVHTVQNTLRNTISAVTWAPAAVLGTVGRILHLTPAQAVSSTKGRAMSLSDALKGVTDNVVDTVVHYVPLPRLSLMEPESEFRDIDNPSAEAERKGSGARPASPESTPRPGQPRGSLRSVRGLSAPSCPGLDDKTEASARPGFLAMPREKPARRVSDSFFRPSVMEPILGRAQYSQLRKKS
Experiment: luciferase complementation, disruption of ABHD5-PLIN1 binding
Format: biochemical
Conditions: mixed 293T lysates, 4 h, room temperature; n=8
Method in brief: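 Lysates are prepared separately from transfected 293T cells and equal amounts of each are combined. Test compound is added in DMSO, with a DMSO vehicle control. After 4 h at room temperature, complementation is read as luciferase activity.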

IC50 [nM] | Structure (SMILES)
200 ± 30 | CCCCNC(=O)Nc1ccc2c(c1)N(C)C(=O)c1ccccc1S2 [SR-4995]
510 ± 60 | Cc1ccc2c(CC(=O)N3CCN(S(=O)(=O)c4ccc5c(c4)OCCO5)CC3)coc2c1 [SR-4559]
